Test results taken from ChEMBL document CHEMBL1126315, “Pyrrolobenzodiazepines and related systems. 2. Synthesis and biological properties of isonoraptazepine derivatives” (1992).

Assays:
Format in all cases: functional
Mus musculus [1] = test: Rotation number in mice was determined at 15 minutes after a dose of 10 mg/Kg
Summary of the method: (§1)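 Nomura water-wheel test: Swiss inbred mice (5 male, 5 female per group) dosed ip in 1% Tween 80, placed in a water tank with central wheel 1 h later. Wheel rotations counted by photointerrupter on the shaft, read at 9, 12 and 15 min. Mean ± SD vs vehicle controls.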

Mus musculus [2] = test: Compound was tested for total number of movements in 5 minutes after intraperitoneal administration of 37.5 mg/Kg in mice
Summary of the method: (§2)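 Open-field spontaneous activity 60 min after ip dosing in 1% Tween 80; Swiss inbred mice, 10 per group (5 male, 5 female), placed singly in 19 × 25 cm cages and monitored continuously for 5 min. Total movements as mean ± SEM vs vehicle controls.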

Mus musculus [3] = test: Rotation number in mice was determined at 9 minutes after a dose of 10 mg/Kg; summary of the method: as §1
Mus musculus [4] = test: Rotation number in mice was determined at 12 minutes after a dose of 10 mg/Kg; summary of the method: as §1
Mus musculus [5] = test: Compound was tested for total number of falls in 100 seconds after intraperitoneal administration of 37.5 mg/Kg in mice by rotarod test
Summary of the method: (§3)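 Mice (Swiss inbred, 5 male + 5 female per group) dosed ip in 1% Tween 80; Rota-Rod motor coordination assessed 80 min later. Falls counted over a 100 s observation period. Mean ± SEM vs vehicle controls, Dunnett t test.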

Mus musculus [6] = test: Compound was tested for myorelaxant action (time in seconds on the horizontal wire with forelegs) after intraperitoneal administration of 37.5 mg/Kg in mice by traction test
Summary of the method: (§4)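 Traction test on Swiss inbred mice, 10 per group (5 male, 5 female), dosed ip in 1% Tween 80; run 70 min after dosing. Time for animals to place hind legs on horizontal wire recorded in seconds. Mean ± SEM vs vehicle-treated controls, Dunnett t test.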

Mus musculus [7] = test: Total number of movements in 5 minutes after intraperitoneal administration of 75 mg/Kg in mice; summary of the method: as §2
Mus musculus [8] = test: Total number of explored holes in 5 minutes after intraperitoneal administration of 75 mg/Kg in mice
Summary of the method: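 Hole-board exploration at 65 min after ip dosing (1% Tween 80 vehicle) in Swiss inbred mice, 10 per group (5 male, 5 female). Holes explored counted by infrared detector below the hole lines over 5 min. Mean ± SEM vs vehicle controls, Dunnett t test.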

Mus musculus [9] = test: Total number of falls in 100 seconds after intraperitoneal administration of 75 mg/Kg in mice by rotarod test; summary of the method: as §3
Mus musculus [10] = test: Myorelaxant action (time in seconds on the horizontal wire with forelegs) after intraperitoneal administration of 75 mg/Kg in mice by traction test; summary of the method: as §4
Mus musculus [11] = test: Writhing number was determined against clonidine induced analgesia by the compound at an intraperitoneal dose of 10 mg/Kg in mice
Mus musculus [12] = test: Compound at an intraperitoneal dose of 10 mg/Kg was tested for the inhibition of abdominal constriction in mice; conditions: Abdomen, ip
Summary of the method: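 Swiss inbred mice (25 ± 3 g), 10 per group (5 male, 5 female), given compound ip in 1% Tween 80. Clonidine 0.1 mg/kg po 30 min later, then phenylquinone 3.75 mg/kg ip in 5% aqueous ethanol 20 min after that. Writhing counted by observer over 10 min starting 5 min post-injection; % inhibition relative to controls.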

Mus musculus [13] = test: Rotation number in mice was determined at 12 minutes after a dose of 2.5 mg/Kg
Summary of the method: (§5)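 Nomura water-wheel test in Swiss inbred mice (25 ± 3 g), groups of 10 (5 male, 5 female). Drug given ip in 1% Tween 80, single dose. Mouse placed in a water tank with a central wheel 1 h after dosing. Wheel rotations counted by photointerrupter, read at 9, 12 and 15 min. Mean ± SD versus vehicle controls.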

Mus musculus [14] = test: Compound was tested for total number of movements in 5 minutes after intraperitoneal administration of 10 mg/Kg in mice
Summary of the method: (§6)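 Swiss inbred mice (25 ± 3 g), groups of 10 (5 male, 5 female), given drug ip in 1% Tween 80; vehicle-treated controls. Single sequence per animal: open-field movements counted over 5 min at 60 min, hole-board explorations (infrared counting, 5 min) at 65 min, traction-test wire time at 70 min, Rota-Rod falls over 100 s at 80 min. Mean ± SEM, Dunnett t test.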

Mus musculus [15] = test: Rotation number in mice was determined at 9 minutes after a dose of 2.5 mg/Kg; summary of the method: as §5
Mus musculus [16] = test: Compound was tested for total number of explored holes in 5 minutes after intraperitoneal administration of 10 mg/Kg in mice; summary of the method: as §6
Mus musculus [17] = test: Rotation number in mice was determined at 15 minutes after a dose of 5 mg/Kg; summary of the method: as §5
Mus musculus [18] = test: Rotation number in mice was determined at 12 minutes after a dose of 5 mg/Kg; summary of the method: as §5
Mus musculus [19] = test: Compound was tested for myorelaxant action (time in seconds on the horizontal wire with forelegs) after intraperitoneal administration of 10 mg/Kg in mice by traction test; summary of the method: as §6
Mus musculus [20] = test: Rotation number in mice was determined at 15 minutes after a dose of 2.5 mg/Kg; summary of the method: as §5
Mus musculus [21] = test: Compound was tested for total number of falls in 100 seconds after intraperitoneal administration of 10 mg/Kg in mice by rotarod test; summary of the method: as §6
Mus musculus [22] = test: Rotation number in mice was determined at 9 minutes after a dose of 5 mg/Kg; summary of the method: as §5

| SMILES | Rotation number (Mus musculus [1]) | Rotation number (Mus musculus [3]) | Rotation number (Mus musculus [4]) | Spontaneous motor activity (Mus musculus [7]) | Exploratory activity (Mus musculus [8]) | Activity (Mus musculus [9]) | Time (Mus musculus [10]) [s] | other results |
| --- | --- | --- | --- | --- | --- | --- | --- | --- |
| c1ccc2c(c1)CN1CCNCC1c1cccn1-2 (stereo unspecified) | 12 | 17 | 10 |  |  |  |  | Spontaneous motor activity (Mus musculus [2]): 111; Activity (Mus musculus [5]): 3; Time (Mus musculus [6]): 4.9 s |
| CN1CC(=O)N2Cc3ccccc3-n3cccc3C2C1 (stereo unspecified) | 10 | 17 | 14 | 90 | 13 | 8.7 | 1 |  |
| CC(=O)N1CC(=O)N2Cc3ccccc3-n3cccc3C2C1 (stereo unspecified) | 49 | 54 | 57 | 121 | 10.7 | 1 | 3.5 |  |
| CN1CCN2Cc3ccccc3-n3cccc3C2C1 (stereo unspecified) | 11 | 21 | 16 | 96 | 3.8 | 5 | 4.4 |  |
| O=C1CNCC2c3cccn3-c3ccccc3CN12 (stereo unspecified) | 10 | 15 | 17 |  |  |  |  |  |
| CCN1CC(=O)N2Cc3ccccc3-n3cccc3C2C1 (stereo unspecified) | 22 | 22 | 17 | 285 | 9.8 | 0.4 | 2.1 |  |
| O=C1CC2c3cccn3-c3ccccc3CN2C(=O)CN1 (stereo unspecified) | 27 | 35 | 27 | 173 | 17.2 | 0.6 | 2.3 |  |
| Clc1ccc(CN2CCN3Cc4ccccc4-n4cccc4C3C2)cc1 (stereo unspecified) | 11 | 22 | 14 | 142 | 9.3 | 2.1 | 2 |  |
| O=C1NCC(=O)N2Cc3ccccc3-n3cccc3C12 (stereo unspecified) | 11 | 18 | 15 | 247 | 14.7 | 2.5 | 5.5 | Writhing number (Mus musculus [11]): 12; inhibition in vivo at 10 mg/kg (Mus musculus [12]): 43% |
| C=CCN1CCN2Cc3ccccc3-n3cccc3C2C1 (stereo unspecified) | 14 | 16 | 16 |  |  |  |  |  |
| CC(=O)N1CCN2Cc3ccccc3-n3cccc3C2C1 (stereo unspecified) | 17 | 21 | 23 |  |  |  |  |  |
| CN1CCN2c3ccccc3Cn3cccc3C2C1 (stereo unspecified) [APTAZAPINE] | 2 | 8 | 5 | 59 | 0.5 | 6.5 | 8.1 | Rotation number (Mus musculus [13]): 3; Spontaneous motor activity (Mus musculus [14]): 168; Rotation number (Mus musculus [15]): 12; Writhing number (Mus musculus [11]): 18; Exploratory activity (Mus musculus [16]): 8.8; Rotation number (Mus musculus [17]): 2; Rotation number (Mus musculus [18]): 8; Time (Mus musculus [19]): 2.5 s; Rotation number (Mus musculus [20]): 2; Activity (Mus musculus [21]): 5; Rotation number (Mus musculus [22]): 5; inhibition in vivo at 10 mg/kg (Mus musculus [12]): 14% |
| O=C(c1ccc(Cl)cc1)N1CCN2Cc3ccccc3-n3cccc3C2C1 (stereo unspecified) | 7 | 7 | 6 |  |  |  |  |  |
| O=C1CN(Cc2ccc(F)cc2)CC2c3cccn3-c3ccccc3CN12 (stereo unspecified) |  |  |  | 178 | 6 | 1.8 | 4.2 |  |
| O=C1CN(Cc2ccc(Cl)cc2)CC2c3cccn3-c3ccccc3CN12 (stereo unspecified) |  |  |  |  |  |  |  | Writhing number (Mus musculus [11]): 8; inhibition in vivo at 10 mg/kg (Mus musculus [12]): 63% |
| CN(C)CCCN1c2ccccc2CCc2ccccc21 [IMIPRAMINE] | 36 | 48 | 40 |  |  |  |  | Spontaneous motor activity (Mus musculus [2]): 183; Activity (Mus musculus [5]): 4.8; Time (Mus musculus [6]): 5.7 s; inhibition in vivo at 10 mg/kg (Mus musculus [12]): 100% |
| CCN1CCN2Cc3ccccc3-n3cccc3C2C1 (stereo unspecified) | 24 | 30 | 27 | 188 | 7.6 | 1.1 | 3.1 |  |
| O=C1CN(Cc2ccccc2)CC2c3cccn3-c3ccccc3CN12 (stereo unspecified) | 31 | 45 | 41 |  |  |  |  |  |
